In ChEMBL document CHEMBL2401724, “Synthesis and structure--activity relationships of N²-alkylated quaternary β-carbolines as novel antitumor agents” (Eur J Med Chem, 2013) one finds IC50, inhibition in vivo and LD50 data, which are given here for 4 compounds.

Structures are written as SMILES.

In one data set the test system is CWR22R. The data set is described as follows: Cytotoxicity against human 22Rv1 cells by MTT assay. The format is functional, cell-based.
Conditions: not given
In outline: (§1)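 Cell lines were cultured in 96-well microtitre plates at 37 °C in humidified 5% CO₂. Compounds were dissolved in DMSO, at ≤2% (v/v) final in the growth medium. Viability was read by MTT staining, expressed relative to untreated cells.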
Background: Tetrazolium assays rely on reduction of a dye to a coloured formazan, in cell work by metabolically active cells.
A word on the IC50: it is the concentration at which inhibition is half-maximal. A lower IC50 goes with inhibition by little substance. In turn, `Fc1ccc(C[n+]2ccc3c4ccccc4n(CCCc4ccccc4)c3c2)cc1.[Cl-]` had an IC50 of 4.3 µM.

`Clc1cccc(C[n+]2ccc3c4ccccc4n(CCCc4ccccc4)c3c2)c1.[Br-]` registered an IC50 of 9.7 µM.

Consider `Cc1c2c(cc[n+]1Cc1ccccc1)c1ccccc1n2CCCc1ccccc1.[Br-]`, for which half-maximal inhibition (IC50) was put at 1.8 µM.

`COc1ccc(-c2c3c(cc[n+]2Cc2ccccc2)c2ccccc2n3CCCc2ccccc2)cc1.[Br-]` came in with an IC50 of 1.8 µM.

A further data set relates to BGC-823. In words: Cytotoxicity against human BGC823 cells by MTT assay. The data set is classed as functional, cell-based.
Conditions: not given
The method in brief:
as §1
Compound `Fc1ccc(C[n+]2ccc3c4ccccc4n(CCCc4ccccc4)c3c2)cc1.[Cl-]` registered an IC50 of 8.1 µM.

Consider `Clc1cccc(C[n+]2ccc3c4ccccc4n(CCCc4ccccc4)c3c2)c1.[Br-]`, for which the IC50 turned out to be 9.8 µM.

As to `Cc1c2c(cc[n+]1Cc1ccccc1)c1ccccc1n2CCCc1ccccc1.[Br-]`, 6.9 µM corresponded to half-maximal inhibition (IC50).

For the compound `COc1ccc(-c2c3c(cc[n+]2Cc2ccccc2)c2ccccc2n3CCCc2ccccc2)cc1.[Br-]`, 3.2 µM corresponded to half-maximal inhibition (IC50).

Another data set has as its system Lewis lung carcinoma cell line. The data set is described as follows: Antitumor activity against mouse LLC cells allografted in mouse assessed as tumor growth inhibition at 1.25 mg/kg, ip qd administered for 7 days measured after 21 days relative to control. The data set is classed as functional. The conditions noted are these: route intraperitoneal, read-out: TGI. In outline:
(§2)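 Tumour cells (S180 sarcoma or Lewis lung) were first grown in mice for 7 days, then harvested. Viable cells (2 × 10⁶/mouse) were injected s.c. into the armpit. Groups of 10 female mice received the compound i.p. once daily for 7 consecutive days, starting 24 h after inoculation. Cyclophosphamide 30 mg/kg served as positive control and vehicle as negative control. Body weights were taken every 3 days. Mice were killed on day 21 post-inoculation, and tumours were excised and weighed to calculate the inhibition rate versus control.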
Regarding `COc1ccc(-c2c3c(cc[n+]2Cc2ccccc2)c2ccccc2n3CCCc2ccccc2)cc1.[Br-]`, the inhibition in vivo at 1.25 mg/kg is 23.9%.

Tested on in the next data set: not listed separately
The data set is described as follows: Cytotoxicity against human ECA109 cells by MTT assay. The format is functional, cell-based. The conditions noted are these: ECa-109. In outline:
as §1
As for `Fc1ccc(C[n+]2ccc3c4ccccc4n(CCCc4ccccc4)c3c2)cc1.[Cl-]`, the IC50 was determined as 5.3 µM.

`Clc1cccc(C[n+]2ccc3c4ccccc4n(CCCc4ccccc4)c3c2)c1.[Br-]`: the IC50 worked out at 7.9 µM.

On to `Cc1c2c(cc[n+]1Cc1ccccc1)c1ccccc1n2CCCc1ccccc1.[Br-]`, for which half-maximal inhibition (IC50) was put at 6.8 µM.

`COc1ccc(-c2c3c(cc[n+]2Cc2ccccc2)c2ccccc2n3CCCc2ccccc2)cc1.[Br-]`: inhibition was half-maximal at 12.3 µM (IC50).

The subject of a further data set is MCF7. The data set is described as follows: Cytotoxicity against human MCF7 cells by MTT assay. The format is functional, cell-based.
Conditions: not given
The method in brief:
as §1
The compound `Fc1ccc(C[n+]2ccc3c4ccccc4n(CCCc4ccccc4)c3c2)cc1.[Cl-]` returned an IC50 of 9.7 µM.

As for `Clc1cccc(C[n+]2ccc3c4ccccc4n(CCCc4ccccc4)c3c2)c1.[Br-]`, the midpoint of inhibition, the IC50, lay at 14.3 µM.

As for `Cc1c2c(cc[n+]1Cc1ccccc1)c1ccccc1n2CCCc1ccccc1.[Br-]`, the IC50 came to 7 µM.

Turning to `COc1ccc(-c2c3c(cc[n+]2Cc2ccccc2)c2ccccc2n3CCCc2ccccc2)cc1.[Br-]`, the IC50 was 2.2 µM.

Tested on in a further data set: not listed separately
The data set is described as follows: Cytotoxicity against mouse LLC cells by MTT assay. The conditions noted are these: Lewis lung carcinoma. The format is functional, cell-based. The method in brief: as §1
With `Fc1ccc(C[n+]2ccc3c4ccccc4n(CCCc4ccccc4)c3c2)cc1.[Cl-]`, half-maximal inhibition (IC50) required 8.1 µM.

In turn, `Clc1cccc(C[n+]2ccc3c4ccccc4n(CCCc4ccccc4)c3c2)c1.[Br-]` returned an IC50 of 6.5 µM.

`Cc1c2c(cc[n+]1Cc1ccccc1)c1ccccc1n2CCCc1ccccc1.[Br-]` registered an IC50 of under 2 µM.

On to `COc1ccc(-c2c3c(cc[n+]2Cc2ccccc2)c2ccccc2n3CCCc2ccccc2)cc1.[Br-]`, for which the IC50 was under 2 µM.

For another data set, the system named is A-375. In words: Cytotoxicity against human A375 cells by MTT assay.
Conditions: not given
The format is functional, cell-based. In outline:
as §1
On to `Fc1ccc(C[n+]2ccc3c4ccccc4n(CCCc4ccccc4)c3c2)cc1.[Cl-]`, for which the IC50 is 10.4 µM.

Turning to `Clc1cccc(C[n+]2ccc3c4ccccc4n(CCCc4ccccc4)c3c2)c1.[Br-]`, 24.6 µM corresponded to half-maximal inhibition (IC50).

In turn, `Cc1c2c(cc[n+]1Cc1ccccc1)c1ccccc1n2CCCc1ccccc1.[Br-]` came in with an IC50 of 8.5 µM.

Compound `COc1ccc(-c2c3c(cc[n+]2Cc2ccccc2)c2ccccc2n3CCCc2ccccc2)cc1.[Br-]` yielded an IC50 of under 2 µM.

The next data set relates to SK-OV-3. The data set is described as follows: Cytotoxicity against human SKOV3 cells by MTT assay. The format is functional, cell-based.
Conditions: not given
The method in brief:
as §1
`Fc1ccc(C[n+]2ccc3c4ccccc4n(CCCc4ccccc4)c3c2)cc1.[Cl-]` registered an IC50 of 12.2 µM.

`Clc1cccc(C[n+]2ccc3c4ccccc4n(CCCc4ccccc4)c3c2)c1.[Br-]` registered an IC50 of 13.8 µM.

`Cc1c2c(cc[n+]1Cc1ccccc1)c1ccccc1n2CCCc1ccccc1.[Br-]` returned an IC50 of 7.6 µM.

In turn, `COc1ccc(-c2c3c(cc[n+]2Cc2ccccc2)c2ccccc2n3CCCc2ccccc2)cc1.[Br-]` displayed an IC50 of 5.2 µM.

Another data set has as its system Lewis lung carcinoma cell line. The data set is described as follows: Antitumor activity against mouse LLC cells allografted in mouse assessed as tumor growth inhibition at 0.5 mg/kg, ip qd administered for 7 days measured after 21 days relative to control. The format is functional. The conditions noted are these: route intraperitoneal, read-out: TGI. In outline:
as §2
Consider `Cc1c2c(cc[n+]1Cc1ccccc1)c1ccccc1n2CCCc1ccccc1.[Br-]`, for which the inhibition in vivo at 0.5 mg/kg turned out to be 33.1%.

Tested on in another data set: not listed separately
In words: Acute toxicity in ip dosed C57BL/6 mouse after 14 days. The conditions noted are these: in vivo. The format is organism-based. In outline:
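C57BL/6 mice (9–12 weeks, 18–22 g), single i.p. dose; watched continuously for 2 h, intermittently over 24 h, then occasionally to day 14 for behaviour, deaths and delayed effects. Survivors killed at day 14; heart, liver, kidneys inspected macroscopically, early deaths also examined. LD50 derived graphically.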
Broadly, the LD50 is the dose at which mortality reaches 50%. A low value points to a more toxic substance. The compound `Fc1ccc(C[n+]2ccc3c4ccccc4n(CCCc4ccccc4)c3c2)cc1.[Cl-]` came in with an LD50 at 336 h of 12.5 mg/kg.

For the compound `Clc1cccc(C[n+]2ccc3c4ccccc4n(CCCc4ccccc4)c3c2)c1.[Br-]`, the LD50 at 336 h was 30 mg/kg.

Compound `Cc1c2c(cc[n+]1Cc1ccccc1)c1ccccc1n2CCCc1ccccc1.[Br-]` displayed an LD50 at 336 h of 2.5 mg/kg.

The compound `COc1ccc(-c2c3c(cc[n+]2Cc2ccccc2)c2ccccc2n3CCCc2ccccc2)cc1.[Br-]` had an LD50 at 336 h of 6.25 mg/kg.

A further data set relates to HT-29. In words: Cytotoxicity against human HT-29 cells by MTT assay. The format is functional, cell-based.
Conditions: not given
The method in brief: as §1
The compound `Fc1ccc(C[n+]2ccc3c4ccccc4n(CCCc4ccccc4)c3c2)cc1.[Cl-]` showed an IC50 of 9.1 µM.

Consider `Clc1cccc(C[n+]2ccc3c4ccccc4n(CCCc4ccccc4)c3c2)c1.[Br-]`, for which the midpoint of inhibition, the IC50, lay at 16.5 µM.

As to `Cc1c2c(cc[n+]1Cc1ccccc1)c1ccccc1n2CCCc1ccccc1.[Br-]`, it took 14.6 µM to reach half-maximal inhibition (IC50).

Take `COc1ccc(-c2c3c(cc[n+]2Cc2ccccc2)c2ccccc2n3CCCc2ccccc2)cc1.[Br-]`: the midpoint of inhibition, the IC50, lay at 2.4 µM.

The subject of another data set is HepG2. The data set is described as follows: Cytotoxicity against human HepG2 cells by MTT assay.
Conditions: not given
The data set is classed as functional, cell-based. In outline: as §1
As to `Fc1ccc(C[n+]2ccc3c4ccccc4n(CCCc4ccccc4)c3c2)cc1.[Cl-]`, the IC50 came out at 10.4 µM.

For `Clc1cccc(C[n+]2ccc3c4ccccc4n(CCCc4ccccc4)c3c2)c1.[Br-]`, half-maximal inhibition (IC50) was put at 19 µM.

The compound `Cc1c2c(cc[n+]1Cc1ccccc1)c1ccccc1n2CCCc1ccccc1.[Br-]` yielded an IC50 of 5.8 µM.

`COc1ccc(-c2c3c(cc[n+]2Cc2ccccc2)c2ccccc2n3CCCc2ccccc2)cc1.[Br-]` registered an IC50 of 3.3 µM.

The subject of a further data set is 769-P. In words: Cytotoxicity against human 769-P cells by MTT assay. The data set is classed as functional, cell-based.
Conditions: not given
In outline: as §1
Take `Fc1ccc(C[n+]2ccc3c4ccccc4n(CCCc4ccccc4)c3c2)cc1.[Cl-]`: the midpoint of inhibition, the IC50, lay at 14.3 µM.

Compound `Clc1cccc(C[n+]2ccc3c4ccccc4n(CCCc4ccccc4)c3c2)c1.[Br-]` showed an IC50 of 21.9 µM.

For the compound `Cc1c2c(cc[n+]1Cc1ccccc1)c1ccccc1n2CCCc1ccccc1.[Br-]`, half-maximal inhibition (IC50) required 5.3 µM.

Compound `COc1ccc(-c2c3c(cc[n+]2Cc2ccccc2)c2ccccc2n3CCCc2ccccc2)cc1.[Br-]` had an IC50 of under 2 µM.

Tested on in the next data set: not listed separately
The data set is described as follows: Antitumor activity against mouse Sarcoma 180 cells allografted in mouse assessed as tumor growth inhibition at 6 mg/kg, ip qd administered for 7 days measured after 21 days relative to control. The conditions noted are these: Sarcoma-180, ip, route intraperitoneal, read-out: TGI. The format is functional. In outline:
as §2
As for `Clc1cccc(C[n+]2ccc3c4ccccc4n(CCCc4ccccc4)c3c2)c1.[Br-]`, the inhibition in vivo at 6 mg/kg was 43.5%.

Tested on in the next data set: not listed separately
In words: Antitumor activity against mouse Sarcoma 180 cells allografted in mouse assessed as tumor growth inhibition at 2.5 mg/kg, ip qd administered for 7 days measured after 21 days relative to control. As to conditions: Sarcoma-180, ip, route intraperitoneal, read-out: TGI. The format is functional. In outline:
as §2
Turning to `Fc1ccc(C[n+]2ccc3c4ccccc4n(CCCc4ccccc4)c3c2)cc1.[Cl-]`, the inhibition in vivo at 2.5 mg/kg amounted to 51.5%.

Tested on in a further data set: not listed separately
The data set is described as follows: Antitumor activity against mouse Sarcoma 180 cells allografted in mouse assessed as tumor growth inhibition at 0.5 mg/kg, ip qd administered for 7 days measured after 21 days relative to control. The data set is classed as functional. As to conditions: Sarcoma-180, ip, route intraperitoneal, read-out: TGI. In outline: as §2
Consider `Cc1c2c(cc[n+]1Cc1ccccc1)c1ccccc1n2CCCc1ccccc1.[Br-]`, for which the inhibition in vivo at 0.5 mg/kg is 51%.

Tested on in another data set: not listed separately
The data set is described as follows: Antitumor activity against mouse Sarcoma 180 cells allografted in mouse assessed as tumor growth inhibition at 1.25 mg/kg, ip qd administered for 7 days measured after 21 days relative to control. The format is functional. As to conditions: Sarcoma-180, ip, route intraperitoneal, read-out: TGI. In outline: as §2
Regarding `COc1ccc(-c2c3c(cc[n+]2Cc2ccccc2)c2ccccc2n3CCCc2ccccc2)cc1.[Br-]`, the inhibition in vivo at 1.25 mg/kg came to 41.4%.
